ChEMBL document CHEMBL3600316, “Discovery of an 8-methoxytetrahydroisoquinoline derivative as an orally active N-type calcium channel blocker for neuropathic pain without CYP inhibition liability” (Bioorg Med Chem, 2015)

How the values were obtained:
[1] = test system: Mus musculus; assay: Antinociceptive activity in ddY mouse at 100 mg/kg, po by formalin test; format: functional
[2] = target: Cytochrome P450 2D6 (Homo sapiens, UniProt P10635); assay: Inhibition of CYP2D6 (unknown origin) by fluorescence-based assay
Sequence of Cytochrome P450 2D6 (P10635 whole entry): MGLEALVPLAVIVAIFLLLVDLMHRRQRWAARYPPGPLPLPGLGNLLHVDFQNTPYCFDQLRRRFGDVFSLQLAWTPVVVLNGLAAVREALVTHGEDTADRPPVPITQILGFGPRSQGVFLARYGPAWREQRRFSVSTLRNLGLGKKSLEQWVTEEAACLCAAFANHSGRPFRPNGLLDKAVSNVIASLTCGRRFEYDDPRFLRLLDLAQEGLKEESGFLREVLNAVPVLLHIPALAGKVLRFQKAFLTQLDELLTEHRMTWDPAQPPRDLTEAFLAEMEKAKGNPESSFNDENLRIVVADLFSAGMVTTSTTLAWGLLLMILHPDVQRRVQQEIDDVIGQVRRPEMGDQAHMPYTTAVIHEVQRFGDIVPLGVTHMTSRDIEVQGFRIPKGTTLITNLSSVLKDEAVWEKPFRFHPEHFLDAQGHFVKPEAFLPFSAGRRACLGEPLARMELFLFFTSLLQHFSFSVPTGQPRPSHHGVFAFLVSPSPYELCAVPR

[3] = Inhibition of N-type calcium channel in human IMR-32 cells by FLIPR calcium imaging assay; format: cell-based
In short: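 FLIPR calcium imaging in IMR-32 human neuroblastoma cells with nitrendipine present to block endogenous L-type channels; IC50 determined in duplicate in one experiment, advanced compounds tested in several repeat assays.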

[4] = target: T1, CYP3A4 (Homo sapiens, UniProt P08684); assay: Time-dependent inhibition of CYP3A4 in human liver microsomes assessed as residual enzyme activity using midazolam as substrate preincubated for 30 mins by fluorescence-based assay; settings: probe midazolam
T1 sequence (P08684 whole entry): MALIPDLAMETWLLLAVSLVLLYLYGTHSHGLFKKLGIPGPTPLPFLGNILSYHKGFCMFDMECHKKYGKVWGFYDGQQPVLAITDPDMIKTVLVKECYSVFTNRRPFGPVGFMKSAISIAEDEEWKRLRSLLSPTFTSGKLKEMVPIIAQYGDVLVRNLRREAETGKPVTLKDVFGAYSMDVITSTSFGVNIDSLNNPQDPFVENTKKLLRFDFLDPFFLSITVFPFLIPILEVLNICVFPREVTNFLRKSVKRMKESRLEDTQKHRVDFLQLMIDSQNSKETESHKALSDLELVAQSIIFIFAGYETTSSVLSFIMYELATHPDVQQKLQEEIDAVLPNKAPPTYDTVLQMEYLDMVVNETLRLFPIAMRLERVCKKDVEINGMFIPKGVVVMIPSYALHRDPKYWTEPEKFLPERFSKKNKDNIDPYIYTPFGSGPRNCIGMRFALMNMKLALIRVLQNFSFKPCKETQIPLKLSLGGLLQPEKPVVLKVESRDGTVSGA

[5] = target: T1, CYP3A4; assay: Reversible inhibition of CYP3A4 in human liver microsomes assessed as residual enzyme activity using midazolam as substrate by fluorescence-based assay; settings: probe midazolam
[6] = test system: Rattus norvegicus; assay: Analgesic activity in po dosed Sprague-Dawley rat L5/L6 SNL model assessed as reduction of mechanical allodynia; format: functional
In short: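 Male Sprague-Dawley rats, L5/L6 spinal nerve ligation model; drug suspended/diluted in 0.5% methylcellulose, given orally at 0.3–10 mg/kg (dose as free form).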

[7] = Clearance in human liver microsomes; format: ADME; settings: read-out: CLH
[8] = target: Voltage-gated L-type calcium channel (Homo sapiens, UniProt Q13936+Q13698+Q01668+O60840); assay: Inhibition of L-type calcium channel in human IMR-32 cells by FLIPR calcium imaging assay; format: cell-based
[9] = target: Cytochrome P450 2C9 (Homo sapiens, UniProt P11712); assay: Inhibition of CYP2C9 (unknown origin) by fluorescence-based assay; format: ADME
Sequence of Cytochrome P450 2C9 (P11712 whole entry): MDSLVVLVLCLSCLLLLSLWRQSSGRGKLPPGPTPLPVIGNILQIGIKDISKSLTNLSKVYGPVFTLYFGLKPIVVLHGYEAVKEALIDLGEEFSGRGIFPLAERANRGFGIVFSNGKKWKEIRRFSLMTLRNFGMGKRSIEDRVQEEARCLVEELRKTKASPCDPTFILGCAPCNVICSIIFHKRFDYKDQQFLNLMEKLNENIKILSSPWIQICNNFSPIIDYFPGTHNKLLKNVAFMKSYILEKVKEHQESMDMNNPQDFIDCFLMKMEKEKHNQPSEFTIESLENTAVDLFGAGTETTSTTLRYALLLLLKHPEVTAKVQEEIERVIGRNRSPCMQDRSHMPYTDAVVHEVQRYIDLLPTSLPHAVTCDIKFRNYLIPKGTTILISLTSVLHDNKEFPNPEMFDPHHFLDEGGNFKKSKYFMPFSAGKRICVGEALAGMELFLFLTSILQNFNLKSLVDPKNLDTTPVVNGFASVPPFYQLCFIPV
In short: (§1)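 Fluorescence-based assay with fluorogenic substrate, as for CYP1A2 and 2D6; IC50 determined.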

[10] = target: Cytochrome P450 2C19 (Homo sapiens, UniProt P33261); assay: Inhibition of CYP2C19 (unknown origin) by fluorescence-based assay; format: ADME; in short: as §1
Sequence of Cytochrome P450 2C19 (P33261 whole entry): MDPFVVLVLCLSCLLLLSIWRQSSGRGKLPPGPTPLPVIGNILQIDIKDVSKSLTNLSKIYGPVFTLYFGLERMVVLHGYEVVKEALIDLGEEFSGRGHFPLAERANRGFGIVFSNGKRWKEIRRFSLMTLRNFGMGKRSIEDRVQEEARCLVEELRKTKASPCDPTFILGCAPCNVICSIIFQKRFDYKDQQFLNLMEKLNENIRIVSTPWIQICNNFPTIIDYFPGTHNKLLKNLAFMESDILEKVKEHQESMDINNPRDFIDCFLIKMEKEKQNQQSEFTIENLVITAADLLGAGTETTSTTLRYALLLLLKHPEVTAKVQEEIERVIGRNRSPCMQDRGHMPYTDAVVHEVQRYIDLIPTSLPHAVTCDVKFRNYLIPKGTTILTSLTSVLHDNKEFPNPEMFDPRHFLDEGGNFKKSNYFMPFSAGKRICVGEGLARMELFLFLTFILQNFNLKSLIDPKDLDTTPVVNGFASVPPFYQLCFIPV

SMILES | IC50 [2] [nM] | IC50 [3] [nM] | activity at 30 min [4] [%] | activity [5] [%] | CLint scaled [7] [mL/min/kg] | IC50 [8] [nM] | IC50 [9] [nM] | IC50 [10] [nM] | inhibition in vivo at 100 mg/kg [1] [%] | ED50 [6] [mg/kg]
O=C(CNCC1(O)CCCCC1)N1CCc2ccccc2C1C1CCCCC1 (stereo unspecified) |  |  |  |  |  |  |  |  | 62 | 
O=C(CNCC1(O)CCCCC1)N1CCc2ccccc2[C@@H]1c1ccccc1 | < 390 | 1000 |  |  |  |  |  |  |  | 
CC(C)(O)CNCC(=O)N1CCc2ccccc2C1C1CCCCC1 (stereo unspecified) |  | 1700 |  |  |  |  |  |  | 7.7 | 
CC[C@@H](O)CNCC(=O)N1CCc2ccccc2C1C1CCCCC1 (stereo partly specified) | 1000 | 1500 | 88 | 87 |  |  |  |  | 19 | 
CC[C@H](O)CNCC(=O)N1CCc2ccccc2C1C1CCCCC1 (stereo partly specified) | < 300 | 1900 | 83 | 81 |  |  |  |  | 27 | 
CC(C)(C)[C@@H](CO)NCC(=O)N1CCc2ccccc2C1C1CCCCC1 (stereo partly specified) | 68 | 1400 | 33 | 65 |  |  |  |  | 40 | 
CC(C)C[C@@H](CO)NCC(=O)N1CCc2ccccc2C1C1CCCCC1 (stereo partly specified) | 44 | 1100 | 46 | 69 |  |  |  |  | 32 | 
C[C@@H](O)CNCC(=O)N1CCc2c(F)cccc2C1C1CCCCC1 (stereo partly specified) | < 390 | 1200 | 49 | 95 |  |  |  |  |  | 
COc1cccc2c1CCN(C(=O)CNC[C@@H](C)O)C2C1CCCCC1 (stereo partly specified) | < 780 | 2000 | 63 | 107 |  |  |  |  |  | 
C[C@@H](O)CNCC(=O)N1CCc2cccc(F)c2C1C1CCCCC1 (stereo partly specified) |  | 2500 |  |  |  |  |  |  |  | 
COc1cccc2c1C(C1CCCCC1)N(C(=O)CNC[C@@H](C)O)CC2 (stereo partly specified) | 30200 | 1400 | 58 | 85 |  |  |  |  |  | 
C[C@@H](O)CNCC(=O)N1CCc2ccccc2[C@@H]1c1ccccc1 | 2200 | 2400 | 94 | 98 |  |  |  |  |  | 
C[C@@H](O)CNCC(=O)N1CCc2cccc(F)c2C1c1ccccc1 (stereo partly specified) | 1300 | 1000 | 95 | 103 |  |  |  |  |  | 
Cc1cccc2c1C(c1ccccc1)N(C(=O)CNC[C@@H](C)O)CC2 (stereo partly specified) | 5600 | 1300 | 89 | 100 |  |  |  |  |  | 
COc1cccc2c1[C@H](c1ccccc1)N(C(=O)CNC[C@@H](C)O)CC2 |  | 1400 | 90 | 94 | 45.9 | > 10000 | > 50000 | > 50000 | 77 | 2.8
COc1cccc2c1[C@@H](c1ccccc1)N(C(=O)CNC[C@@H](C)O)CC2 |  | 3300 | 91 | 110 |  |  |  |  |  | 

The next lines start with results.

IC50 [2] [nM] | IC50 [3] [nM] | activity at 30 min [4] [%] | activity [5] [%] | CLint scaled [7] [mL/min/kg] | IC50 [8] [nM] | IC50 [9] [nM] | IC50 [10] [nM] | SMILES | inhibition in vivo at 100 mg/kg [1] [%] | ED50 [6] [mg/kg]
1100 | 2000 | 95 | 92 |  |  |  |  | C[C@@H](O)CNCC(=O)N1CCc2ccccc2C1C1CCCCC1 (stereo partly specified) | 39 | 
1600 | 1500 | 91 | 96 |  |  |  |  | C[C@H](O)CNCC(=O)N1CCc2ccccc2C1C1CCCCC1 (stereo partly specified) | 0 | 
1400 | 1700 | 87 | 105 |  |  |  |  | C[C@@H](O)CNCC(=O)N1CCc2ccccc2[C@@H]1C1CCCCC1 | 55 | 
1600 | 1600 | 91 | 92 |  |  |  |  | C[C@@H](O)CNCC(=O)N1CCc2cc(F)ccc2C1C1CCCCC1 (stereo partly specified) |  | 
 | 2400 |  |  |  |  |  |  | Cc1ccc2c(c1)CCN(C(=O)CNC[C@@H](C)O)C2C1CCCCC1 (stereo partly specified) |  | 
< 780 | 1900 | 97 | 93 |  |  |  |  | COc1ccc2c(c1)CCN(C(=O)CNC[C@@H](C)O)C2C1CCCCC1 (stereo partly specified) |  | 
 | 3100 |  |  |  |  |  |  | C[C@@H](O)CNCC(=O)N1CCc2cc(C#N)ccc2C1C1CCCCC1 (stereo partly specified) |  | 
 | > 10000 |  |  |  |  |  |  | C[C@@H](O)CNCC(=O)N1CCc2cc(C(N)=O)ccc2C1C1CCCCC1 (stereo partly specified) |  | 
1300 | 2300 | 80 | 109 |  |  |  |  | C[C@@H](O)CNCC(=O)N1CCc2ccc(F)cc2C1C1CCCCC1 (stereo partly specified) |  | 
 | 1700 |  |  |  |  |  |  | Cc1ccc2c(c1)C(C1CCCCC1)N(C(=O)CNC[C@@H](C)O)CC2 (stereo partly specified) |  | 
1300 | 890 | 65 | 85 |  |  |  |  | CCc1ccc2c(c1)C(C1CCCCC1)N(C(=O)CNC[C@@H](C)O)CC2 (stereo partly specified) |  | 
1900 | 1300 | 43 | 88 |  |  |  |  | CC(C)c1ccc2c(c1)C(C1CCCCC1)N(C(=O)CNC[C@@H](C)O)CC2 (stereo partly specified) |  | 
3700 | 1600 | 83 | 97 |  |  |  |  | COc1ccc2c(c1)C(C1CCCCC1)N(C(=O)CNC[C@@H](C)O)CC2 (stereo partly specified) |  | 
 | 2600 |  |  |  |  |  |  | C[C@@H](O)CNCC(=O)N1CCc2ccc(C#N)cc2C1C1CCCCC1 (stereo partly specified) |  | 
